Results collected from several papers.
Each line is one published result; the experiments were not run side by side.
Action: inhibitor
MET: Hepatocyte growth factor receptor (MET, Homo sapiens, UniProt P08581)

COc1cc2ncnc(Nc3ccc(Oc4ccccc4)cc3C)c2cc1OC  inhibition (MET; enzyme activity; 1 µM): -1%
CC/C(=N\NC(=O)NCc1cccc(O)c1)c1ccc(O)c(C)c1O  inhibition (MET; enzyme activity; 0.1 µM): 1.1%
CN1CC(Oc2cnc(C#N)cc2-c2ccn3nc(NC(=O)C4CC4)cc3c2)C1  inhibition (MET; enzyme activity; 1 µM): -19%
COc1cc2ncnc(Nc3ccc(Oc4ccccc4)c(C)c3C)c2cc1OC  inhibition (MET; enzyme activity; 1 µM): 8%
CNC(=O)c1cc(Oc2ccc(NC(=O)Nc3ccc(Cl)c(C(F)(F)F)c3)cc2)ccn1  inhibition (MET; enzyme activity; 10 µM): -13%
CNc1cccc2cc(C(=O)Nc3ccc(C(=O)O)cc3)c(=O)[nH]c12  inhibition (MET; enzyme activity; 10 µM): 1.4%
CNc1cc(Oc2cc(C(=O)Nc3cc(N4CCN(C)CC4)cc(C(F)(F)F)c3)ccc2C)ncn1  inhibition (MET; target engagement in cells, chemoproteomics; Huh-7; 1 µM): -18.4%
COc1cc2nccc(Oc3ccc(NC(=O)c4c5n(n(-c6ccc(F)cc6)c4=O)CCCC5)cc3)c2cc1OC  inhibition (MET; enzyme activity; 0.1 µM): 98%
CNC(=O)c1cc2c(Oc3ccc(NC(=O)C4(C(=O)Nc5ccc(F)cc5)CC4)cc3)ccnc2cc1OC  inhibition (Hepatocyte growth factor receptor (MET, Homo sapiens, UniProt P08581, M1250T); enzyme activity, radiometric; 1 µM): 99%
CS(=O)(=O)Nc1cccc(-c2csc(NC(=O)CSc3nc4nccnc4c(=O)n3CCc3ccccc3)n2)c1  inhibition (MET; enzyme activity; 10 µM): 1%
CN(C)C1CCN(CC#Cc2nn(C3CCCC3)c3nc(NCc4ccccc4)ncc23)C1 (centres unmarked)  inhibition (MET; enzyme activity, FRET; 0.1 µM): 6%
